Bioassay records from PubChem BioAssay.
Rows were chosen to be rich in hits. Some 3.8% of all compounds tested hit in one or more screens of this group.
Yeast growth inh: reduces growth of yeast BB579 in restrictive medium. S. cerevisiae BB579 growth, OD615, 48 h. inhibition, % at 10 µM. 140,000 compounds, 0.51% hits;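 active means inhibition above a set limit, 3 SD over the mean compound inhibition, cut at about 44% in these data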
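System: Saccharomyces cerevisiae DeaD strain BB579, replicative lifespan model yeast. Buffer or medium: restrictive glucose-based CSMM-D medium. Doses: one dose, 10 µM compound with 0.25% DMSO. Timing: 4 h preincubation and 48 h exposure at 30 °C. Detection: turbidity as optical density at 615 nm. Benchmarks: amphotericin B 10 µg/mL, positive.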
Yeast lifespan up: extends the lifespan of yeast | S. cerevisiae growth with nicotinamide, OD615; deaD strain in restrictive glucose medium | inhibition of the nicotinamide effect, % at 10 µM | 130,000 compounds, 0.68% hits | AID 775;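 active means inhibition above a set limit, placed 3 SD over the median of all compounds, cut at about 26% in these data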;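 further: 0% = nicotinamide-treated wells and 100% = cells grown without nicotinamide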
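Measured by: optical density (absorbance) at 615 nm; System: modified budding yeast, DeaD strain; Medium: restrictive CSMM-D dextrose medium; Timing: 4 h preincubation then 48 h treatment at 30 °C.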
Measles CPE: protection of cells from measles virus. Measles virus-infected cells, CPE protection, absorbance. protection (pct of control), % at 4 µM. 140,000 compounds, 1.5% hits. AID 841; in the data active means protection mostly above about 24%, no sharp cut-off; inactive means mostly below about 26%
RAM inhibit: inhibitors of the yeast RAM network; S. cerevisiae dse1pr::URA3 reporter, 5-FOA growth OD615, 2 d; analog-sensitive cbk1-as2 kinase mutant strain; inhibition, % at 50 µM; 190,000 compounds, 1.8% hits; AID 868;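 active means inhibition above a set limit, 3 SD over mean compound inhibition, cut at about 8.4% in these data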;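 further: 0% = DMSO-only wells with no growth and 100% = 10 µM 1-NA-PP1 full growth; inhibition rescues growth on 5-FOA so higher OD means more RAM inhibition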
* hit, by the source's call; x = no result given.

SMILES	Yeast growth inh	Yeast lifespan up	Measles CPE	RAM inhibit
CCOc1ccc(-c2nnc(NC(=O)c3ccc(OCC(C)C)c(OC)c3)o2)cc1	2.0	-3.9	41.5*	4.2
COc1ccc(C2c3c(-c4ccccc4O)n[nH]c3C(=O)N2CCc2ccc(OC)c(OC)c2)cc1 (stereo not drawn)	-57.0	-2.6	15.3	11.2*
CCCC1=NN(c2ccc([N+](=O)[O-])cc2)C(=O)/C1=C\N(C)C	-31.5	-6.6	32.3*	6.8
COc1ccc(CN(Cc2ccc(C(=O)O)cc2)C(=S)Nc2cccc(C)c2)cc1OC	x	x	x	2.2
C=CCn1c(N2CCCCCC2)nc2c1c(=O)[nH]c(=O)n2C	-9.8	-13.5	5.6	-0.7
Cc1ccc(-c2nc3cc(C)ccc3o2)cc1	-50.2	-25.8	56.3*	3.0
CCOC(=O)c1ccc(NC(=O)c2ccccc2N(C)S(=O)(=O)c2ccccc2)cc1	-24.5	15.3	5.0	4.6
COc1ccccc1NC(=O)NC(=O)N(C(C)C)S(C)(=O)=O	-2.6	-7.8	1.0	0.1
Cc1nn(C)cc1CNC(=O)c1cc2n(n1)C(C(F)(F)F)CC(c1cccs1)N2 (stereo not drawn)	-23.4	-20.0	20.4*	-1.0
CCOC(=O)c1c(C)[nH]c(C(=O)C(C)OC(=O)c2cccc(OCc3c(C)noc3C)c2)c1C (stereo not drawn)	-47.5	-0.2	76.5*	3.9
Cc1cc(C(=O)COc2ccccc2Cl)c(C)n1-c1ccc2c(c1)OCO2	0.5	-0.6	33.3*	4.6
CCOc1ccc(NS(=O)(=O)c2ccc(NS(C)(=O)=O)cc2)cc1	2.0	-17.7	10.1	0.3
O=CN(/C=C1\Sc2ccccc2C1=O)Cc1ccccc1	-25.9	48.0*	5.6	0.0
COc1ccc(C(=O)Nn2c(CCC(=O)O)ccc2-c2ccc(C)cc2)cc1OC	x	x	x	0.3
CCCn1c(=O)c(C(=O)NCC2CCCO2)c(O)c2ccccc21 (stereo not drawn)	x	x	x	2.1
C=C(C)COc1ccc(-c2[nH]ncc2-c2ccccc2)c(O)c1	88.4*	-16.8	39.2	-1.2
Cc1ccnc(SCc2cc(=O)c(OC(=O)c3ccc(Br)o3)co2)n1	5.1	25.5	3.8	2.5
C/C(=N\NC(=O)c1nn(C)c(C)c1Br)c1ccc(NC(=O)c2ccc(C)s2)cc1	x	x	x	9.2*
COc1ccc(OC)c(Nc2nc(-c3ccccc3O)nc3ccccc23)c1	x	x	x	9.7*
CCC(C)c1ccc(NC(=O)COc2c(F)c(F)c(C(F)(F)F)c(F)c2F)cc1 (stereo not drawn)	-31.7	8.0	15.9	10.3*
CCN=c1scc(C)n1/N=C/c1ccc(O)c(O)c1O	8.5	-16.3	19.4	-0.8
COCc1nnc(NC(=O)CSc2ccccc2)s1	-24.0	-5.5	4.0	-0.6
COc1ccc(N/C(=C(/C(Cl)=C(Cl)Cl)[N+](=O)[O-])n2nnc3ccccc32)cc1OC	-10.6	-14.8	52.0*	1.2
COc1ccc(N(CC(=O)Nc2cccc(C(C)=O)c2)S(C)(=O)=O)cc1OC	-29.4	-21.9	92.5*	0.1
COc1ccc(N/C=C/C(=O)c2sc(-c3ccccc3)nc2C)cc1	-41.7	-10.6	2.9	9.5*
SMILES	Yeast growth inh	Yeast lifespan up	Measles CPE	RAM inhibit
CCOc1cc(/C=N/O)ccc1OCc1ccc(F)cc1	-31.1	-6.1	3.8	0.6
CN(C(=O)c1cccs1)c1ccc(OCC(=O)N2CCC(C(N)=O)CC2)cc1	x	x	x	1.7
Cc1cc(NC(=O)C2CC2)ncc1NC(=O)c1ccccn1	x	x	x	0.8
CCC1CCC(C(=O)NC(C(=O)NCCCN2CCCCC2C)C(C)C)CC1 (stereo not drawn)	x	x	x	0.5
COc1ccc(-c2csc(NC(=O)CSc3n[nH]c(N)n3)n2)cc1	x	x	x	4.4
CCN(CC)c1ccc(C(=O)O)cc1	-13.6	2.5	4.3	1.2
CCn1c2ccccc2c2nc3cc(OC)c(OC)cc3nc21	-15.7	-27.2	12.6	9.3*
O=c1cc(O)c2c(=O)n(C3CCCCC3)c3ccccc3c2o1	-26.8	30.9*	0.5	2.0
CNC(=S)NC12CC3CC(CC(C3)C1)C2	x	x	x	0.9
Cc1ccccc1N1C(=O)C(Oc2ccc(Cl)cc2)C1CNC(C)(C)C (stereo not drawn)	-18.2	32.7	8.1	0.5
CC(C)(C)C1CCC2(CC1)Nc1cccc3cccc(c13)N2	3.1	-2.7	6.6	8.9*
CCOc1ccc(NS(=O)(=O)c2ccc(NS(=O)(=O)c3ccc(SC)cc3)cc2)cc1	-69.6	7.4	18.8	8.9*
C/C(=N\NC(=O)c1c(-c2ccccc2Cl)noc1C)c1cccc(NC(=O)C(C)C)c1	-38.1	0.9	14.7	0.1
COc1ccc(N(CC(=O)Nc2cccc(N(C)S(C)(=O)=O)c2)S(C)(=O)=O)cc1OC	-4.8	0.3	42.6*	4.3
CC(C)(C)c1ccc(S(=O)(=O)N2CCC(CO)(CC3CCCCO3)CC2)cc1 (stereo not drawn)	x	x	x	0.6
COc1ccccc1CNC(=O)c1csc(Cc2ccc(Cl)cc2)n1	-87.1	-2.2	18.8	8.7*
CCOC(=O)c1cc(-c2ccccc2)sc1NC(=O)C(C)OC(=O)c1cccc(S(=O)(=O)N(C)C)c1 (stereo not drawn)	-14.6	6.6	16.8	4.1
CCOc1ccc(C(C)NC(=O)c2cccc(F)c2)cc1 (stereo not drawn)	-16.4	5.0	1.8	1.3
